Variants at the floor of the assay were thinned out.
B1: tRNA (parent)
chain: GUUCCGUUGGCGUAAUGGUAACGCGUCUCCCUCCUAAGGAGAAGACUGCGGGUUCGAGUCCCGUACGGAACG

Variants of: B1
Experiment: yeast fitness relative to wild type (ratio to wild type); higher = fitter; tRNA-Arg(CCU), competitive growth, 37 C, YPD
Summary of the method: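 Gene amplicons from the start population and from each of six end populations were read by 100-nucleotide paired-end sequencing. Those end populations came from pooled Saccharomyces cerevisiae strains carrying tRNA-Arg(CCU) gene variants at the native locus, competed in YPD at 37°C for 24 hours. Fitness relative to wild type was worked out from changes in genotype frequencies. Genotypes needed ≥ 100 starting reads, and estimates < 0.5 were set to 0.5.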

Variant | yeast fitness
U3A G9C C24G C30U C34A G51A | ≤ 0.5
U3C A20G C29G C55U | ≤ 0.5
U3C A40G C46A U53C | 0.663
U3A U13G A70C | 0.784
U3A G18A C22U U64C | ≤ 0.5
U3A G9A A15C C27U A57U C62A | 0.667
U3C A37C U64A | 0.598
U3A G9A A14G C49U | ≤ 0.5
U3A G6C C55U G63A | ≤ 0.5
U3C A20U | 0.866
U3C A37C C62G | 0.548
U3C C5G A15G | ≤ 0.5
U3A G18A C22U U64C A70G | ≤ 0.5
U3C C4U G10A C30U C49U | 0.598
U3A U19G A36C | ≤ 0.5
U3A U16A C22U U35A A36C G38U G48C | ≤ 0.5
U3A G17A C22U A43C A69C | ≤ 0.5
U3A U16G C46U U54A | ≤ 0.5
U3C A21G A43U A65C G68C | ≤ 0.5
U3A G6A U16A C24G A37U C49U C62U | 0.61
U3C C4U C24G C49U C60U C61A | ≤ 0.5

Variant | yeast fitness
U3C A15U C34U A43G C49U | ≤ 0.5
U3A C46A G63A A69C | 0.731
U3A G17A C22U C46G | ≤ 0.5
U3A U53C C55U | ≤ 0.5
U3A C61G | 0.767
U3A C61A | 0.778
U3C A21G U32C A43U | 0.722
U3C A37C | 0.82
U3A U32C A69U | 0.685
U3A C49U C60U A70G | 0.551
U3C A21U G67C | ≤ 0.5
U3C A69C | 0.967
U3A U19A | 1.02
U3C A40C A45G C46A | ≤ 0.5
U3A G38A G48A | 0.54
U3C A20C C46U C60U C61U | 0.759
U3A G48A C49G | 0.574
U3C A21G G44C G63C | ≤ 0.5
U3A C49A A69U | 0.558
U3C C5G C24A | ≤ 0.5
U3A G48A G67A | 0.541

Variant | yeast fitness
U3C A21G C33G C34G | ≤ 0.5
U3C A20U C30A | 0.568
U3A G48C C55A C66G G67C | ≤ 0.5
U3C A15G | 1.03
U3C A36U G39A | ≤ 0.5
U3C A45U | 0.999
U3C A45C | 0.856
U3A G10A C30U C60G | ≤ 0.5
U3A U19A A57G | 0.751
U3C C4G U7C A21C G23C C55A U64A A65C | ≤ 0.5
U3C C4U C24U C62U A69U | 0.638
U3A C55U G68C | 0.573
U3C C4G G12C G44C A57U | ≤ 0.5
U3A U8C | 0.925
U3A U8A | 0.723
U3A G18A C22U A65U | ≤ 0.5
U3C A20C G23C G56C A65C G68A | ≤ 0.5
U3A U26G C49A C60A | ≤ 0.5
U3A G68C | 0.822
U3C A15U C34U A43G | 0.545
U3A U7A A69U | ≤ 0.5

Variant | yeast fitness
U3C A20G C24U G38A G58C | ≤ 0.5
U3A U16C | 0.824
U3C A40G C46A | 0.966
U3C C4U A15G U26A U32A C60G G67A | ≤ 0.5
U3A U8A U13C C31G A40C | ≤ 0.5
U3A G25A C49G A65G | ≤ 0.5
U3A G52A C60A A69G | ≤ 0.5
U3C C4A A36U A43U | ≤ 0.5
U3A U7C C62G G63C | 0.586
U3A C62U | 0.961
U3A G17A C22U U64C | ≤ 0.5
U3A C66G G68C | 0.623
U3A C66U | 0.891
U3A G18A | 0.661
U3A G39A | 0.888
U3A G39C | 0.822
U3A U32A U59G | 0.585
U3A G9C G56C | ≤ 0.5
U3C A40G C62U A65U | ≤ 0.5
U3C A21G | 0.962
